In the library only some 1.5% were active in any assay of this set; here they are far more common.
m5-HT2A agonist: mouse HTR2A agonism via beta-arrestin recruitment; activation, % at 7.6 µM; P35363; actives 0.66% (n = 360,000); CHO-K1 mHTR2A beta-arrestin complementation, luminescence; percent of 30 µM serotonin response; AID 624169;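 active means activation above a run cutoff, the mean activation of all tested compounds plus 3 SD, cut at about 14% in these data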
APJ agonist: agonists of human APJ apelin receptor; actives 0.11% (n = 330,000); activation, % at 20 µM; CHO-K1 APJ PathHunter beta-arrestin, luminescence; 0% DMSO wells, 100% apelin; AID 2520;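 active means activation more than six SD over the plate average, tested at 20 µM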
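Assay system: CHO-K1 APJ beta-arrestin complementation cell line / Compound: single test compound dose, 20 µM final, 1% DMSO / Times: overnight seeding, 90 min compound at 25 °C, 1 h detection / Technique: beta-gal luminescence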
NTR1 agonist: activates human neurotensin receptor 1; activation, % at 20 µM; actives 0.17% (n = 330,000); AID 493036; NTR1-U2OS beta-arrestin-GFP spot imaging, agonist mode; P30989;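 active means activation at or above 40% of the spot to cytoplasm intensity ratio, with at least 20 cells analyzed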
APJ antagonist: APJ receptor antagonism; AID 2521; actives 0.32% (n = 330,000); CHO-K1 APJ beta-arrestin complementation, luminescence; inhibition, % at 20 µM; P35414;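 active means inhibition above about 40% at 20 µM, limit read from the data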;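 further: cells challenged with 10 nM apelin-13 agonist together with compound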
CXCR6 inh: inhibitors of human CXCR6 receptor | CHO-K1 PathHunter CXCR6 beta-arrestin, luminescence | AID 602244 | inhibition, % at 20 µM | actives 0.36% (n = 360,000); in the data active means inhibition above about 34%, passing the limit was not always enough;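 further: antagonist mode with CXCL16 agonist at 10 nM final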
Target sequence (O00574 whole entry, looked up): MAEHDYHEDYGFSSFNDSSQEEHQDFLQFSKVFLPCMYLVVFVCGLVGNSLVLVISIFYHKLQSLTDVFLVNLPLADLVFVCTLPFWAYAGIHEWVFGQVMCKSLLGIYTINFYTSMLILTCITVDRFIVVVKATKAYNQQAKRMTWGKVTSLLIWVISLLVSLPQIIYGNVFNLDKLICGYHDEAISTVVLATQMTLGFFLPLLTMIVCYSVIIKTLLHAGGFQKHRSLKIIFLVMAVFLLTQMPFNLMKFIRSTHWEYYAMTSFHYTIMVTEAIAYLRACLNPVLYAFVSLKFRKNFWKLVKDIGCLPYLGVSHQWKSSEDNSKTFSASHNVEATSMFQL
CCR6 antag: CCR6 (human) receptor antagonism | P51684 | CHO-K1 CCR6 PathHunter beta-arrestin, luminescence, CCL20-stimulated | inhibition, % at 20 µM | actives 0.49% (n = 340,000);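 active means compounds whose inhibition of the agonist-driven luminescence signal at 20 µM reaches about 50%, limit read from the data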;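 further: cells stimulated with CCL20 at 14 nM final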
Target sequence (P51684 whole entry, looked up): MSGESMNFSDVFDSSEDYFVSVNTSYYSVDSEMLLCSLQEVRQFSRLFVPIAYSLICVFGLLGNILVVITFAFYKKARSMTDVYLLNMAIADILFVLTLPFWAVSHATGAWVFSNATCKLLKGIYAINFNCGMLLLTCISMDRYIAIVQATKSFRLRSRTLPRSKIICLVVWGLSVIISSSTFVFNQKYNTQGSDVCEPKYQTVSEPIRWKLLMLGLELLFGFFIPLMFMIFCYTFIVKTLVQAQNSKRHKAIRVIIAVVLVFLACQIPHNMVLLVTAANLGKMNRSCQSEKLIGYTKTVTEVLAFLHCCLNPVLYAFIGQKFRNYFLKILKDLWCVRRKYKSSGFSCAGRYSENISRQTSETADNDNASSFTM
APJ antag confirm: APJ receptor antagonism confirmation; inhibition, % at 20 µM; shares compounds with APJ antagonist; actives 66% (n = 950); APJ beta-arrestin recruitment, luminescence, antagonist mode; AID 2766; in the data active means inhibition above about 50%
Numbers stand for hits; 0 = inactive; - = not tested or not shown.

SMILES | m5-HT2A agonist | APJ agonist | NTR1 agonist | APJ antagonist | CXCR6 inh | CCR6 antag | APJ antag confirm
CC(C)(C)c1cc(CCC(=O)NNC(=S)NC(=O)c2ccccc2)cc(C(C)(C)C)c1O | 0 | 0 | 0 | 51 | 58 | 58 | 135
COc1ccc(Cl)cc1C(=O)NNC(=S)NC(=O)c1ccc(F)c(F)c1 | 0 | 0 | 0 | 40.2 | 0 | 0 | 0
CCN1/C(=C/c2ccc3cc(C)ccc3[n+]2CC)Sc2ccc3sccc3c21 | 0 | 0 | 0 | 40.3 | 0 | 0 | 56.3
CCCCn1c(NC(=O)c2ccccc2Cl)c(C#N)c2nc3ccccc3nc21 | 0 | 0 | 0 | 43 | 0 | 0 | 0
CCOC(=O)c1c[nH]c(=S)n(-c2ccccc2)c1=O | 0 | 0 | 0 | 0 | 0 | 0 | -
CCOC(=O)C1C(=O)NC(c2ccccc2)=NC1c1ccc(Br)cc1 (centres undefined) | 0 | 0 | 0 | 0 | 0 | 0 | -
CCCCN1C(=O)C(CC(=O)NCCN2CCOCC2)CC(C(=O)N2CCCCCC2)=C1C (centres undefined) | 0 | - | - | - | 0 | - | -
COc1ccc(CN2CCN(c3ccccn3)CC2)c(OC)c1C | 0 | 0 | 0 | 0 | 0 | 0 | -
CCOC(=O)C1CCN(c2nc(C)nc3c2oc2ccccc23)CC1 | 0 | 0 | 0 | 45 | 0 | 0 | 0
CC(C)(C)C1C/C(=C/c2ccccn2)C(=O)/C(=C/c2ccccn2)C1 (centres undefined) | 0 | 0 | 0 | 44.5 | 0 | 64.6 | 0
CCN(CC)c1ccc(/C=C2\SC(=O)N(C(C)C)C2=O)o1 | 0 | 0 | 0 | 53.1 | 0 | 0 | 0
Cc1ccc(C(=O)N/C(=C\c2ccco2)C(=O)NCCN2CCOCC2)cc1 | 0 | 0 | 0 | 0 | 0 | 0 | -
O=C(NNc1c2ccccc2nc2ccccc12)c1ccc(O)cc1 | 0 | 0 | 0 | 41.3 | 0 | 56.5 | 69.1
N#Cc1cnn2c3c(cnc12)C(=O)N1CCc2ccccc2C1C3 (centres undefined) | 0 | 0 | 0 | 47.6 | 0 | 0 | 0
O=C(CSc1nc2ccccc2o1)Nc1nncs1 | 0 | 0 | 0 | 52.4 | 0 | 0 | 0
O=C(CN1C(=O)C2C3CC(C(Br)C3Br)C2C1=O)OCC(=O)c1cccc([N+](=O)[O-])c1 (centres undefined) | 0 | 0 | 0 | 44.1 | 0 | 0 | 58.5
Cc1ccc(-c2csc3nc(C)n(-n4c(C)ccc4C)c(=O)c23)o1 | 0 | 0 | 0 | 47.8 | 0 | 0 | 0
Cc1ccc(/C=C2\C(=O)ON=C2c2ccccc2)o1 | 0 | 0 | 0 | 0 | 0 | 0 | -
Cc1cc2nccnc2cc1C | 0 | - | - | - | 0 | 0 | -
N/C(=N\OC(=O)CCCc1ccccc1)c1cccc([N+](=O)[O-])c1 | 0 | 0 | 0 | 0 | 0 | 0 | -
O=C(Cc1ccccc1)NCC(=O)OCC(=O)c1cccc([N+](=O)[O-])c1 | 0 | 0 | 0 | 45.9 | 0 | 52.8 | 67.6
O=C(N/N=C/c1ccccc1O)NC12CC3CC(CC(C3)C1)C2 | 0 | 0 | 0 | 0 | 0 | 0 | -
CN(CCc1ccccn1)C(=O)CCC1CCCN(C(=O)c2ccc3c(c2)OCCO3)C1 (centres undefined) | 0 | 0 | 0 | 0 | 0 | 0 | -
Fc1ccc(NC(=S)Nc2ccc(Cl)cc2Cl)cc1 | - | 0 | 0 | 57.3 | - | 0 | 62.6
O=C1C=C(N2CCOCC2)CO1 | 0 | 0 | 0 | 42.2 | 0 | 0 | 0
SMILES | m5-HT2A agonist | APJ agonist | NTR1 agonist | APJ antagonist | CXCR6 inh | CCR6 antag | APJ antag confirm
CCOC(=O)c1ccc(NC(=O)CSc2nncn2-c2cccnc2)cc1 | 0 | 0 | 0 | 0 | 0 | 0 | -
CN(C)c1ccc(C=c2c3ccccc3n3c2cc(-c2ccc(Cl)cc2)[n+]3C)cc1 | 0 | - | - | - | 0 | 0 | -
COc1cc(/C=C2\SC(c3ccc(C)cc3)=NC2=O)ccc1O | 0 | 0 | 0 | 57.6 | 57.2 | 75.0 | 102.4
CC1(C(=O)OCC(=O)Nc2ccc(C(N)=O)cc2)CC1(Cl)Cl (centres undefined) | 0 | 0 | 0 | 0 | 0 | 0 | -
COC(=O)C[C@@H]1CC[C@H](NS(=O)(=O)c2ccccc2F)[C@@H](CO)O1 | 0 | - | - | - | - | - | -
COc1cc(Cl)c(S(=O)(=O)N2CC(C)OC(C)C2)cc1Cl (centres undefined) | 0 | 0 | 0 | 0 | 0 | 0 | -
COc1ccc(C(CNc2ccc(C(F)(F)F)cn2)N(C)C)cc1OC (centres undefined) | 0 | 0 | 0 | 0 | 0 | 0 | -
CCOc1ccc(C(=O)C(C)OC(=O)Cn2[nH]c(=O)c3ccccc3c2=O)cc1 (centres undefined) | 0 | 0 | 0 | 0 | 0 | 0 | -
Cc1cc(C)nc(NS(=O)(=O)c2ccc(NC(=S)NC(=O)C3CCCC3)cc2)n1 | 0 | 0 | 0 | 42.9 | 0 | 0 | 0
CC(=O)NC(=S)NNC(=O)CCc1ccccc1 | 0 | 0 | 0 | 0 | 0 | 0 | -
CC(C)c1ccc(NNC(=O)C2CCC2)cc1 | 0 | 0 | 0 | 0 | 0 | 0 | -
c1ccc(-c2nc(-c3ccco3)cs2)nc1 | 0 | 0 | 0 | 53.3 | 0 | 0 | 0
CCOc1ccc(NC(=O)CC2C(=O)N(CC)C(=S)N2CCN2CCOCC2)cc1 (centres undefined) | 0 | 0 | 0 | 46.3 | 0 | 0 | 0
CCc1ccc(C(=O)Cn2ncc(Cl)c(Cl)c2=O)cc1 | 0 | 0 | 0 | 0 | 0 | 0 | -
N#C/C(=C\c1ccc(O)c(O)c1)C(=O)c1ccc(O)c(O)c1 | 0 | 0 | 0 | 42.7 | 0 | 53.5 | 57.0
COc1ccc2cc(C)c3nnc(SCc4cccnc4)n3c2c1 | 0 | 0 | 0 | 40.4 | 0 | 0 | 0
CC(=O)Nc1ccc(NCc2cccs2)cc1 | 0 | 0 | 0 | 104.4 | 0 | 0 | 0
O=C(O)c1ccccc1N=Nc1c(O)[nH]c2ccc([N+](=O)[O-])cc12 | 0 | 0 | 0 | 42 | 0 | 0 | 53
COC(=O)C[C@H](NC(=O)Cn1cnc2c(SC)nc(N)nc21)C(=O)OC | 0 | 0 | 0 | 0 | 0 | 0 | -
O=C(CN1C(=O)C2CC=CCC2C1=O)OCC(=O)c1ccc(Cl)c([N+](=O)[O-])c1 (centres undefined) | 0 | 0 | 0 | 78.9 | 58.2 | 79.1 | 149.1
Cc1cccc(C(=O)Nc2ccc(C(=O)N3CCCCC3C)cc2)c1 (centres undefined) | 0 | 0 | 0 | 0 | 0 | 0 | -
COC(=O)c1sc(NC(=O)c2c(C)noc2C)nc1C | 0 | 0 | 0 | 0 | 0 | 0 | -
COc1cc(SC)ccc1C(=O)Nc1cccc(C2OCCCO2)c1 | 0 | 0 | 0 | 0 | 0 | 0 | -
CCCc1cc(=O)n2nc(N3CCC(C(=O)N4CCN(c5ccc(OC)cc5)CC4)CC3)sc2n1 | 0 | 0 | 0 | 0 | 0 | 0 | -
Cc1[nH]c2ccccc2c1Cc1nnc(SCc2ccccc2)o1 | 0 | 0 | 0 | 48.3 | 0 | 0 | 0
CC(c1ccccc1)N1C(=O)OC(C)(C)C1(C)O (centres undefined) | 0 | 0 | 0 | 72.3 | 0 | 0 | 0
N=C1/C(=C/c2ccc(-c3cccc(C(=O)O)c3)o2)C(=O)N=C2SC=C(c3ccccc3)N12 | 0 | 0 | 0 | 40.1 | 0 | 56.6 | 53.0

High-throughput results deposited in PubChem by several laboratories.
